Results taken from PMC11913021 (Journal of Medicinal Chemistry, 2024).
Residue numbers refer to the chain shown, from its start.

What was measured:
F614A mutant PLD1 = target: T1, F614A mutant PLD1 (Homo sapiens, UniProt Q13393, F652A); assay: PLD activity assay in F614A mutant PLD1-transfected cells; type: cell-based
T1 sequence (Q13393 1-1036 isoform Q13393-2 F614A): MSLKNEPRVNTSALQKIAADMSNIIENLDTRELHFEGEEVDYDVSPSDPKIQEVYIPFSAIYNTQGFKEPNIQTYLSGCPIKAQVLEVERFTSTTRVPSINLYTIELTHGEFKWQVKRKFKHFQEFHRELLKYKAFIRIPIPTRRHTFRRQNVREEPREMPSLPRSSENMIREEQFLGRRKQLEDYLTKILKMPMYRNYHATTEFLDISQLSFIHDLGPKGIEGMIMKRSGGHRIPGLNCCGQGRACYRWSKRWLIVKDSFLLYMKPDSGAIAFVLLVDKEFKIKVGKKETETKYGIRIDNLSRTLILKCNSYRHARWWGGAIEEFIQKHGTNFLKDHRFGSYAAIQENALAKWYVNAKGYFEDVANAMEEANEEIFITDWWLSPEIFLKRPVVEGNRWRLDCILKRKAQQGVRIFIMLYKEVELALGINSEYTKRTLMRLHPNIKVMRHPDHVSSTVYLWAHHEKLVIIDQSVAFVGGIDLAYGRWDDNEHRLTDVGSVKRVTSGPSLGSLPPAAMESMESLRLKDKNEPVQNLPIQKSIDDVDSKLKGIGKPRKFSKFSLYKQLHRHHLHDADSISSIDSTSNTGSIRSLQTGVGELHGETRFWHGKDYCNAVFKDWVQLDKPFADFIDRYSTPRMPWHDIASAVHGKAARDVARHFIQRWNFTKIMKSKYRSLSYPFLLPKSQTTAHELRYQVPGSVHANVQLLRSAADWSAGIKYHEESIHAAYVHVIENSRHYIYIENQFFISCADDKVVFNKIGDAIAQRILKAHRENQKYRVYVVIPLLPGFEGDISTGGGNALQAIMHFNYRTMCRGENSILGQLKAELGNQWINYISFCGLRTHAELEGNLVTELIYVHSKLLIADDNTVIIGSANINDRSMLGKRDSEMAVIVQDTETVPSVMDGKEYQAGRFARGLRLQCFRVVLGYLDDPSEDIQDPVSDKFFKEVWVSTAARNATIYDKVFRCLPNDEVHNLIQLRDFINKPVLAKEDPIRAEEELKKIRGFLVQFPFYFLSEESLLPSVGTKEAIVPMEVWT

wild-type PLD1 = target: T2, wild-type PLD1 (Homo sapiens, UniProt Q13393); assay: PLD activity assay in wild-type PLD1-transfected cells; type: cell-based
T2 sequence (Q13393 1-1036 isoform Q13393-2): T1 sequence (Q13393 1-1036 isoform Q13393-2 F614A) with A614F

[1] = tested on: EGFR-RAS-mediated signaling pathways; assay: Immunoblot of RAS downstream molecules in EGF-stimulated A549 cells; type: cell-based
How it was run: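 Lysates made in passive buffer with protease and phosphatase inhibitor cocktail, boiled 5 min, then separated by SDS-PAGE and transferred to PVDF. Membranes blocked in TBS-T with 5% BSA and probed overnight at 4 °C for phospho- and total Akt, ERK and IκBα. HRP-conjugated secondary antibodies and chemiluminescence were used for detection.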

A549 cells [2] = assay: Transwell migration and invasion assay; type: cell-based
How it was run: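 Cells at 5 × 10^4 cells/ml in serum-free medium placed in 8 μm pore transwell chambers; for invasion the chambers were Matrigel-precoated. After 24 h, non-migrated cells were swabbed off. Cells on the underside were fixed in 4% PFA for 20 min, stained with crystal violet for 10 min, and counted by light microscopy.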

A549 cells [3] = assay: IncuCyte cell growth and death assay; type: cell-based; settings: time-dependent
A549 cells [4] = assay: Ki67 staining proliferation assay; type: cell-based
LLC mouse lung cells = assay: LLC lung cancer syngeneic model in C57BL/6 mice; type: in vivo
How it was run: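 Male C57BL/6 mice (6 weeks old) received 3 × 10^5 LLC cells in PBS subcutaneously in the flank. From day 7 they were randomised to vehicle PO daily or test compound 10 mg/kg PO every other day, for 3 weeks. Tumour IHC used citrate antigen retrieval, blocking with 0.3% H2O2 and 2.5% horse serum, primary antibodies overnight at 4 °C, HRP/ABC with DAB, and hematoxylin counterstain. CD163 was assessed by immunofluorescence.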

[5] = tumor tissue immunofluorescence

Substance: N-(3,5-Bis(trifluoromethyl)phenyl)-3-(1H-indol-3-yl)propanamide [3r]
- PLD activity (F614A mutant PLD1): did not significantly inhibit
- PLD activity (wild-type PLD1): significantly suppressed
- phospho-Akt, phospho-ERK, and phospho-IkBα levels [1]: markedly reduced
- invasion (A549 cells [2]): significantly inhibited
- migration (A549 cells [2]): significantly inhibited
- death of A549 cells (A549 cells [3]): increased
- proliferation of A549 cells (A549 cells [3]): significantly suppressed
- Ki67-positive proliferation (A549 cells [4]): significantly inhibited
- tumor formation (LLC mouse lung cells; 10 mg/kg PO every other day, C57BL/6, LLC): significantly attenuated
- apoptosis in tumor tissue (active caspase 3 IHC) (LLC mouse lung cells; IHC): enhanced
- proliferation in tumor tissue (Ki67 IHC) (LLC mouse lung cells; IHC): reduced
- expression of ’eat-me’ signals (calreticulin) (LLC mouse lung cells; tumor tissue IHC): increased
- levels of RAS and downstream molecules (p-ERK, p-Akt, p-IKBα) (LLC mouse lung cells; tumor tissue IHC): decreased
- levels of ’don’t eat-me’ signals (CD47, CD24, PD-L1) (LLC mouse lung cells; tumor tissue IHC): reduced
- population of CD4^+ and IL-17^+ Th17 cells (LLC mouse lung cells; [5]): increased
- population of CD80^+ pro-inflammatory M1 macrophages (LLC mouse lung cells; [5]): increased
- population of CD163^+ anti-inflammatory M2 macrophages (LLC mouse lung cells; [5]): decreased
- population of cytotoxic CD8^+ T cells (LLC mouse lung cells; [5]): increased
- size and weight of the spleen (LLC mouse lung cells; tumor-bearing mice vs vehicle): recovered
